Source: ChEMBL document CHEMBL1133855 (Bioorg Med Chem Lett, 2001)

What was measured:
Adenosine receptor A2a = Adenosine receptor A2a (Homo sapiens, UniProt P29274); experiment: Affinity for A2a receptor by displacement of [3H]-CGS- 21680 from human striatum
Adenosine receptor A3 = biological target: T1, Adenosine receptor A3 (Homo sapiens, UniProt P0DMS8); experiment: Displacement of [125I]AB-MECA from human Adenosine A3 receptor expressed in CHO cells; format: cell-based
T1 sequence (P0DMS8 whole entry): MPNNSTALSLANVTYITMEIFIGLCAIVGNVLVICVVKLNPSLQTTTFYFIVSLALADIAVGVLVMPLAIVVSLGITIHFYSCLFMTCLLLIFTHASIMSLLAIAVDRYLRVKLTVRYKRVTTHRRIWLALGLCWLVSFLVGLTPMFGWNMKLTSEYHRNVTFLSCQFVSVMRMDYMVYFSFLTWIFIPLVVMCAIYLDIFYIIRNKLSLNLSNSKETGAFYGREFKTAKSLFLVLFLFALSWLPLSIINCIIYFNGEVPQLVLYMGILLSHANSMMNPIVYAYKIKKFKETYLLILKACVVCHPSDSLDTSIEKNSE

Adenosine receptor A1 = biological target: T2, Adenosine receptor A1 (Homo sapiens, UniProt P30542); experiment: Affinity for Adenosine A1 receptor by displacement of [3H]DPCPX from human cerebral cortex; format: tissue-based
T2 sequence (P30542 whole entry): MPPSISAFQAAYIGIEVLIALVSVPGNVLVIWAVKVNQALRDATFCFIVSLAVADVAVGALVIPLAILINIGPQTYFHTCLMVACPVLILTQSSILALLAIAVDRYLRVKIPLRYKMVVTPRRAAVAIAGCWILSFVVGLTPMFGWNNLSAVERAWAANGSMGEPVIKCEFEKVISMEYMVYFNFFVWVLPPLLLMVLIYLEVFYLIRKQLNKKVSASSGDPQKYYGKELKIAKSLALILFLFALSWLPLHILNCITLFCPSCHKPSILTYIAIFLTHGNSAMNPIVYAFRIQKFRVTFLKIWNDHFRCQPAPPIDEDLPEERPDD
Outline: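 Membranes from human cerebral cortex; competition against [3H]DPCPX. IC50 fitted by non-linear least squares and converted to Ki via Cheng–Prusoff; means ± SE of three experiments.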

Chain of Adenosine receptor A2a (P29274 whole entry): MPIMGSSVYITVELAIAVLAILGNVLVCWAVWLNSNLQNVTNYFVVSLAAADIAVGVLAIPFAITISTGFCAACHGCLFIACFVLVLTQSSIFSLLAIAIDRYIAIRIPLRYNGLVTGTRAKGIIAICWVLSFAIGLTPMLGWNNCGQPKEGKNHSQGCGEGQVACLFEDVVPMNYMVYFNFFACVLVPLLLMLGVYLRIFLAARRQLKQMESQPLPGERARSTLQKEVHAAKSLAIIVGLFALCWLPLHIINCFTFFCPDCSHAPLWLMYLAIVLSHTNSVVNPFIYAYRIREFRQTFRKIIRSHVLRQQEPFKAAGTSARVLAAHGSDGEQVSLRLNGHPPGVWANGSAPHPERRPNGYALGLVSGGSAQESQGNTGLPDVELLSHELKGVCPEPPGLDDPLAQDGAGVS

Row | Ki (Adenosine receptor A2a) [µM] | Ki (Adenosine receptor A3) [µM] | Ki (Adenosine receptor A1) [µM] | Structure (SMILES)
1 | 6.08 | 0.0236 | > 10 | CCNC(=O)[C@H]1OC(n2cnc3c(NCCCCCCNc4ccc([N+](=O)[O-])c5nonc45)ncnc32)[C@H](O)[C@@H]1O (stereo not given in full)
2 | > 10 | 0.381 | > 10 | CCNC(=O)[C@H]1OC(n2cnc3c(NCCCCNc4ccc([N+](=O)[O-])c5nonc45)ncnc32)[C@H](O)[C@@H]1O (stereo not given in full)
3 | 6.75 | 0.0558 | > 10 | CCNC(=O)[C@H]1OC(n2cnc3c(NCCNc4ccc([N+](=O)[O-])c5nonc45)ncnc32)[C@H](O)[C@@H]1O (stereo not given in full)
4 | 5.1 | 0.00744 | 3.48 | CCNC(=O)[C@H]1OC(n2cnc3c(NCCCCCCCCNc4ccc([N+](=O)[O-])c5nonc45)ncnc32)[C@H](O)[C@@H]1O (stereo not given in full)
5 | 6.1 | 0.0281 | 6.35 | CCNC(=O)[C@H]1OC(n2cnc3c(NCCCCCCCCCCNc4ccc([N+](=O)[O-])c5nonc45)ncnc32)[C@H](O)[C@@H]1O (stereo not given in full)
